Source: the RNAGym collection of RNA variant scans (doi:10.1126/science.aae0568)
Fewer inactive variants are shown than the library holds.

B1: tRNA (parent)
chain: GUUCCGUUGGCGUAAUGGUAACGCGUCUCCCUCCUAAGGAGAAGACUGCGGGUUCGAGUCCCGUACGGAACG

Variants of: B1
Test: yeast fitness relative to wild type (ratio to wild type); higher = fitter; tRNA-Arg(CCU), competitive growth, 37 C, YPD
Procedure, shortened: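 A pool of Saccharomyces cerevisiae strains, each with a tRNA-Arg(CCU) gene variant at the native genomic locus, was competed in YPD at 37°C for 24 hours across six parallel replicates. The variants had been chemically synthesised at a 3% per-site mutation rate over 69 sites, and gene amplicons before and after competition were read by 100-nucleotide paired-end sequencing. Darwinian fitness relative to wild type rested on changes in genotype frequencies. Genotypes required ≥ 100 starting reads, and estimates < 0.5 were set to 0.5.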

Variant | yeast fitness
A21C G23A C46G U53C | 0.698
A21G A57G | 0.875
A21G A57U | 0.97
A21G A42U A57U C62U | ≤ 0.5
A21G C29U G39A A45U | 0.547
A21G A43U C61A | ≤ 0.5
A21G C30A C33G U47C U59A C66U | ≤ 0.5
A21G A42U G68C | 0.539
A21G C27G C49U | 0.557
A21G C27A A37U G50A C66U | ≤ 0.5
A21G G25C C29A C55G G68C | ≤ 0.5
A21C G39A C49A | ≤ 0.5
A21G G25C C27G A42C A43G | ≤ 0.5
A21G C27U A37U A45U C62G | ≤ 0.5
A21G A42C G52A | 0.637
A21G A43C A70U | 0.712
A21C G25C U26G U59A A70C | 0.559
A21G A40C A42C C66A | ≤ 0.5
A21G A40U | 0.914
A21G A40C | 0.88
A21G A40G | 0.986

Variant | yeast fitness
A21G C34U C55G | ≤ 0.5
A21G A65C | 0.924
A21G A65U | 0.848
A21C G23A C24U C31U C49U G67A | ≤ 0.5
A21G U26A A65C | 0.527
A21G C24U G44C | 0.583
A21G U26G G51C | ≤ 0.5
A21G G51C | 0.647
A21G G51A | 0.836
A21G G52C | 0.639
A21G C22U C24U A37U A45G C46G G68C | ≤ 0.5
A21C U32A C46A U64A A65C | ≤ 0.5
A21G C49A | 0.736
A21G C49G | 1.13
A21C G44A U47C | 0.51
A21G C22U C66U G68C | ≤ 0.5
A21G G23A | 0.787
A21G G23C | 0.676
A21C G23A A37C U54C | ≤ 0.5
A21G A43C A69U A70C | 0.762
A21G A45G C46G | 0.802

Variant | yeast fitness
A21G C33U U59A | ≤ 0.5
A21G A40C A42U C46U C49U G51A A69C | 0.596
A21G C46U G52C | 0.794
A21G C22A C55A G67C | ≤ 0.5
A21G C30A C33G U59A C66U | 0.535
A21C G39A G52C C62U | ≤ 0.5
A21G A42C G67A | 0.662
A21C C55A A57U | 0.535
A21C U47A C60U G67C A69U | 0.574
A21G C33A G41C | ≤ 0.5
A21C U32A C34A G38A A45U | ≤ 0.5
A21G C27A A36U A40G | 0.587
A21C U32C C46U C66U | 0.585
A21G A42U C49U G67A | ≤ 0.5
A21G A37C A65U G68C | ≤ 0.5
A21G G63C | 0.73
A21G G63A | 0.863
A21G G23A C31U G63C A69U | ≤ 0.5
A21G C24A A43U A57U C66A | 0.574
A21G G41C A69U | 0.682
A21G C34A C55A A69C | 0.565

Variant | yeast fitness
A21C G25C U26G A70C | ≤ 0.5
A21G C33A A40C | 0.527
A21G A45C C66U | 0.555
A21G C61A | 0.645
A21G C61G | 0.654
A21G C61U | 1
A21G C33U G51C | ≤ 0.5
A21C U26C A40G U47C | ≤ 0.5
A21G C29U A45U | 0.86
A21G A42C C66A | ≤ 0.5
A21G C27U C55A | 0.701
A21G C22G C29G | ≤ 0.5
A21G C27A G39C C55U A65C | ≤ 0.5
A21G G39C | 0.732
A21G C29G A65U G67U | ≤ 0.5
A21G G67U | 0.87
A21G G23A C31U A45C C60A C66U | ≤ 0.5
A21G C22U | 0.683
A21G C22A | 0.834
A21G G48C C61G C62A C66U | ≤ 0.5
